Hits are enriched below; roughly 0.4% of the tested compounds scored in any of these assays.
ERp5 block: blocks human ERp5 reductase activity on insulin | Q15084 | ERp5 insulin aggregation, absorbance 650 nm, 90 min | inhibition, % at 9.99 µM | actives 0.05% (n = 350,000) | AID 651711;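 active = mean replicate inhibition above about 25%, with every replicate also reaching it, limit read from the data, passing the limit was not always enough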
PDI inh: inhibitors of human protein disulfide isomerase. PDI insulin aggregation turbidity, A650, 90 min. AID 588391. inhibition, % at 10 µM. actives 0.052% (n = 350,000);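 active = mean inhibition across replicates of 30% or more, whatever share of single replicates reach that level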
Tb MetRS inh: Trypanosoma brucei MetRS inhibition; inhibition, % at 11.9 µM; actives 0.4% (n = 360,000); AID 624268; purified T. brucei MetRS, ATP depletion, Kinase-Glo luminescence;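 active = inhibition above a per-plate cutoff of the control wells' mean inhibition plus 3 SD, cut at about 5.5% in these data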;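 note: 0% = DMSO wells median and 100% = median of wells with control inhibitor compound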
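assay system = parasite MetRS enzyme | timing = 15 min preincubation, 2 h reaction, all 25 °C | evaluation = percent inhibition relative to median high and low control wells | medium = HEPES buffer containing pyrophosphatase, BSA, spermine, DTT | compound = single dose, 11.9 µM final nominal, 0.9% final DMSO | detection = Kinase-Glo luminescence, ATP depletion format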
Tb MetRS conf: Trypanosoma brucei MetRS inhibition confirmed | shares compounds with Tb MetRS inh | T. brucei MetRS enzyme, luminescence (ATP depletion) | inhibition, % at 11.9 µM | actives 93% (n = 1,400) | AID 624412; in the data active = inhibition above about 7%
Jurkat cytotox: counter-screen for T. brucei MetRS inhibitors: Jurkat cell cytotoxicity; AID 624413; inhibition, % at 8.3 µM; shares compounds with Tb MetRS inh; actives 12% (n = 1,400); Jurkat cells viability, ATP luminescence; in the data active = inhibition above about 15%;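 note: 0% = vehicle and 100% = reference inhibitor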
Tb MetRS inh FP: inhibits T. brucei methionyl tRNA synthetase in orthogonal FP test | AID 651607 | shares compounds with Tb MetRS inh | purified T. brucei MetRS, fluorescence polarization | actives 44% (n = 1,400) | inhibition, % at 11.9 µM; in the data active = inhibition above about 17%;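 note: 0% = vehicle wells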
Active calls of the source: *; ! = not confirmed by another sample.

`COc1ccc(-c2ccc([C@H]3[C@H]4CN(C(=O)Cc5ccncc5)CCCCN4[C@H]3CO)cc2)cc1` gave ERp5 block -4.
COC(=O)[C@H]1[C@H](CO)[C@H]2Cn3c(ccc(C4=CCCCC4)c3=O)[C@@H]1N2CC1CCCCC1 was read as ERp5 block 5.
COCCCn1c(N)c(C(=O)OCCOC)c2nc3ccccc3nc21 was read as PDI inh -3 and Tb MetRS inh 0.
Screening COC(=O)[C@H]1[C@H](CO)[C@H]2Cn3c(ccc(-c4ccccc4F)c3=O)[C@@H]1N2Cc1ccncc1 returned ERp5 block -5.
For O=C1C(=O)c2cccc3cccc1c23 the results were ERp5 block -3, PDI inh 1 and Tb MetRS inh 0.
`COC(=O)[C@H]1[C@H](CO)[C@H]2Cn3c(ccc(-c4ccncc4)c3=O)[C@@H]1N2CCc1ccccc1` gave ERp5 block 0.
`NC(=O)c1cn(C2OC(CO)C(O)C2O)c2ncnc(N)c12` (centres undefined) gave ERp5 block 3, PDI inh -5, Tb MetRS inh 5.9*!, Tb MetRS conf 12*, Jurkat cytotox 97* and Tb MetRS inh FP 12.
Screening CCCC[C@@H](C)C[C@@H](C)C(=O)N(C)[C@@H](CC(C)C)C(=O)N[C@H](C(=O)N(C)[C@H](C(=O)N1C[C@@H](O)C[C@H]1C(=O)N1C(=O)C=C[C@@H]1C)C(C)C)C(C)OC(C)=O (some centres undefined) returned PDI inh 37* and Tb MetRS inh 0.
`COC(=O)[C@@H]1[C@@H](CO)[C@@H]2Cn3c(ccc(/C=C/c4ccccc4)c3=O)[C@H]1N2C(=O)C1CC1` gave ERp5 block -1.
For CCN(CC)C(=O)c1ccc(NC(=O)c2ccc(-n3cncn3)c([N+](=O)[O-])c2)cc1 the results were ERp5 block 0, PDI inh 1, Tb MetRS inh 8.0*, Tb MetRS conf 43*, Jurkat cytotox 8 and Tb MetRS inh FP 26*.
`O=C(O)[C@H]1[C@H](CO)[C@H]2Cn3c(ccc(-c4ccc(F)cc4)c3=O)[C@@H]1N2CC1CCCCC1` gave ERp5 block 1.
Screening CCOC(=O)[C@@H]1[C@@H]2NC(=S)N(C)[C@@]1(COCc1ccc(OC)cc1)Oc1ccccc12 returned ERp5 block 3.
`C/C=C/c1ccc(C2[C@@H]3CN(C(=O)CN(C)C)C[C@H]2N3)cc1` (some centres undefined) gave ERp5 block 1.
`Nc1c(C(=O)NC2CCCC2)c2nc3ccccc3nc2n1CC1CCCO1` (centres undefined) gave PDI inh -6, Tb MetRS inh 7.5*, Tb MetRS conf 5, Jurkat cytotox -1 and Tb MetRS inh FP 5.

Source: PubChem BioAssay
